Sampled rows, rich in hits. Any-hit rate of the full collection: about 1.1%.
Thrombin inh – human alpha-thrombin inhibitors, primary screen, counter-screen for coagulation protease inhibitor project, biochemical, 1536-well, fluorogenic AMC substrate; Boc-VPR-AMC fluorogenic substrate cleavage; hit rate 0.26% among 220,000; AID 1046, 2008; Prothrombin (Homo sapiens), P00734; inhibition, % at 5 µM;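 active = inhibition at or above 40%; inactive = inhibition below 40%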
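Test system: human alpha-thrombin; medium: pH 7.5 Tris-saline with Tween 20; times: reaction at room temperature; signal: AMC fluorescence at 355 nm excitation and 460 nm emission; also added: Boc-VPR-AMC substrate, 15 µM final; dosing: one concentration per compound, 5 µM, with 0.2% DMSO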
Furin inhibitor – human furin inhibitors, primary screen, biochemical, fluorescence intensity; purified furin, fluorogenic substrate cleavage; inhibition, % at 20 µM or 30 µM; hit rate 0.061% among 220,000; AID 463115, 2010; in the data active = inhibition above about 25%
Biofilm kill mix – clotrimazole potentiators killing C. albicans biofilm, primary screen, 4-compound mixtures; hit rate 0.02% among 120,000; C. albicans biofilm persisters + clotrimazole, fluorescence viability; primary screen in compound mixtures of four per well; inhibition, % at 7.6 µM; AID 1242, 2008;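 active = inhibition above 30.3% in the primary screen of four-compound pools, then above 30% when the compound was retested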;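 also: compounds exposed to preformed 24 h biofilms for 48 h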
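Test system: C. albicans biofilms. Buffer or medium: RPMI/MOPS medium, pH 7.0. Timing: 48 h compound exposure at 37 °C. Technique: Alamar Blue fluorescence. Evaluation: percent inhibition of biofilm viability.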
FXIa inh – human FXIa protease inhibitors, primary screen, biochemical, 1536-well | purified FXIa, Boc-Glu-Ala-Arg-AMC fluorogenic substrate | inhibition, % at 5 µM | hit rate 0.14% among 220,000;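 active = inhibition of at least 40%; inactive = inhibition below 40%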;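 also: fluorescence of freed AMC excited at 355 nm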
Target sequence (P03951 19-387 limits assumed): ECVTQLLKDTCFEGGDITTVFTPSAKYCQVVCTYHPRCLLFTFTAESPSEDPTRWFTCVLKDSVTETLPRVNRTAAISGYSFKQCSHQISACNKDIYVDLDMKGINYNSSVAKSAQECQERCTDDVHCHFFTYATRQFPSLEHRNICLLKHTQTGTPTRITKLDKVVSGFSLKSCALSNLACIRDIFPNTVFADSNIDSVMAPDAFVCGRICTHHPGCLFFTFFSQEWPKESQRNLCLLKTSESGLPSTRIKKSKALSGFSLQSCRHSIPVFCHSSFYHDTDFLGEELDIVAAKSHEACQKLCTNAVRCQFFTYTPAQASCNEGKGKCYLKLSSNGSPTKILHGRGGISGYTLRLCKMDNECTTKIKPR
Target sequence (P03951 388-625 limits assumed): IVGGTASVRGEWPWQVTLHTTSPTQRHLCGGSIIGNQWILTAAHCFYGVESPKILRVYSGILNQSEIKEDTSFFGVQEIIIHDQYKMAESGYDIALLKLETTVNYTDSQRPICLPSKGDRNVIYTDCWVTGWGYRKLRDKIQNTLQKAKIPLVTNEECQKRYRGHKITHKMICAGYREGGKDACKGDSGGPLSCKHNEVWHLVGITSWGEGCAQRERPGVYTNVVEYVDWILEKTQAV
hK5 inh – human KLK5 protease inhibitors, primary screen, biochemical, 1536-well; Kallikrein-5 (Homo sapiens), Q9Y337; recombinant hK5, fluorogenic AMC substrate cleavage; inhibition, % at 5 µM; hit rate 0.59% among 210,000; AID 873, 2007;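 active = inhibition of 40% or more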
FXIIa inh 1536 – human FXIIa protease inhibitors, primary screen, biochemical, 1536-well | Coagulation factor XII (Homo sapiens), P00748 | purified FXIIa, Boc-QGR-AMC fluorogenic substrate, 2 h | inhibition, % at 5 µM | hit rate 0.3% among 220,000; in the data active = inhibition above about 40%
Large screens that a line does not name were inactive.

CCOC(=O)NC(=O)CSc1nc2ccc([N+](=O)[O-])cc2[nH]1	hK5 inh 44
CCOC(=O)c1sc(NS(=O)(=O)c2cc(C)ccc2C)nc1C	hK5 inh 40.5 (no result: Biofilm kill mix)
COc1ccc(OC)c(NC(=O)C2CCCN(S(=O)(=O)c3cccc4cccnc34)C2)c1 (centres undefined)	hK5 inh 56.5 (no result: Biofilm kill mix)
CCOC(=O)C1CCCN(c2c(NCCCN(C)c3ccccc3)c(=O)c2=O)C1 (centres undefined)	hK5 inh 42 (no result: Biofilm kill mix)
Cc1ccc(C2CC(=O)C(C=NCCN3CCN(C(=S)Nc4ccc(F)cc4)CC3)=C(O)C2)cc1 (centres undefined)	none
COc1cc(/C=N/NC(=O)c2cccc(S(=O)(=O)N3CCCCC3)c2)cc(Br)c1O	none
COCc1nnc(NC(=O)c2ccc(NC(=O)C(C)C)cc2)s1	none (no result: Biofilm kill mix)
CCc1nnc(NC(=O)c2ccc(NC(=O)C(C)C)cc2)s1	FXIa inh 43
COc1ccc(C)cc1NC(=O)C(Sc1nnc(Nc2cc(C)ccc2OC)s1)c1ccccc1 (centres undefined)	none
NC(=O)c1c(NC(=O)Cn2nc(C(=O)O)c3ccccc3c2=O)sc2c1CCC2	none
O=C(Nc1nnc(-c2ccccc2)s1)c1cc(S(=O)(=O)N2CCOCC2)c(Cl)cc1Cl	FXIIa inh 1536 41 (no result: Biofilm kill mix)
CCN1CCN(c2cc(C(C)(C)C)nc3c(-c4ccccc4)c(C)nn23)CC1	hK5 inh 47 (no result: Biofilm kill mix)
COC(=O)c1cc(OC)c(OC)cc1NC(=S)Nc1cc(Cl)ccc1OC	none
COc1ccc(N2C(=O)C(Cl)=C(N3CCCC(C)C3)C2=O)cc1 (centres undefined)	FXIa inh 43.6, FXIIa inh 1536 57.1 (no result: Biofilm kill mix)
CCN1C(=O)/C(=C/N(C(C)=O)c2ccccc2)N(c2ccccc2)C1=S	Thrombin inh 76, hK5 inh 50 (no result: Biofilm kill mix)
CS(=O)(=O)N1CCCC(C(=O)N2CCN(c3cccc(Cl)c3)CC2)C1 (centres undefined)	none (no result: hK5 inh)
O=C(Nc1scc(-c2ccccc2)c1C(=O)O)c1ccco1	Thrombin inh 50, hK5 inh 59 (no result: Biofilm kill mix)
CCOC(=O)c1c(N)sc(C(=O)N2CCCC(C(N)=O)C2)c1C (centres undefined)	none (no result: Thrombin inh, Biofilm kill mix, FXIa inh, hK5 inh, FXIIa inh 1536)
OC1(c2ccc(Cl)c(Cl)c2)C[n+]2ccccc2N1Cc1ccccc1 (centres undefined)	none
CC(C)(C)NC(=O)NC(=O)COC(=O)Cn1cnc2ccccc2c1=O	none
CCOC(=O)N1CCN(C(=O)C2CCCN(S(=O)(=O)c3cc(C)ccc3OC)C2)CC1 (centres undefined)	Thrombin inh 103.5, hK5 inh 40.3 (no result: Biofilm kill mix)
CCCOP(=O)(OCCC)C1(Nc2ccc(C)cc2)CCCCC1	Furin inhibitor 26 (no result: Biofilm kill mix)
CCOC(=O)c1sc(NC(C)=O)nc1C	none (no result: Biofilm kill mix)
Cc1nc(Cl)c(C#N)cc1-c1ccccc1	hK5 inh 57 (no result: Biofilm kill mix)
C/C(=N\OC(=O)C1CC1)C1CC1c1ccc(F)cc1 (centres undefined)	hK5 inh 52
CCOc1ccc(-n2c(SCC(=O)Nc3cc(C)on3)nc3c([nH]c4ccccc43)c2=O)cc1	none (no result: Biofilm kill mix)
O=[N+]([O-])c1nn(-c2cccc(Cl)c2)n(O)c1=NCc1cccnc1	hK5 inh 75
CCOC(=O)c1[nH]c(C)c(C(=O)Nc2ccc(C)c(C)c2)c1C	none (no result: Biofilm kill mix)
CCCCC(=O)NCc1ccc2c(c1)cc(C)n2C	none (no result: Biofilm kill mix)
O=C(CC1Oc2ccccc2NC1=O)NCCCN1CCCC1=O (centres undefined)	hK5 inh 53 (no result: Biofilm kill mix)
COc1cccc2sc(NC(=O)c3ccc(S(=O)(=O)N4CCOCC4)cc3)nc12	FXIIa inh 1536 41 (no result: Biofilm kill mix)

Assay outcomes as filed in PubChem BioAssay.
